Source: PubChem (several laboratories)
A selection: hits, their analogues and other compounds. The true share with any hit is near 1.8%.
Rin1 Abl inh: blocks binding of human Rin1 to Abl | P00519+Q13671 | TR-FRET Rin1/Abl binding, biochemical | inhibition, % at 7.35 µM | hit rate 0.4% among 360,000 | AID 588664; in the data active = inhibition above about 5%, passing the limit was not always enough
PG9 Ab binder: binds the HIV-1 gp120 antibody PG9 | inhibition, % at 6.7 µM | AID 624416 | hit rate 0.43% among 360,000 | TR-FRET gp120-PG9 antibody binding; in the data active = inhibition above about 8.5%
Tb MetRS inh: blocks T. brucei methionyl-tRNA synthetase activity; purified T. brucei MetRS, ATP depletion, Kinase-Glo luminescence; hit rate 0.4% among 360,000; inhibition, % at 11.9 µM;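 active = inhibition above a per-plate cutoff of the control wells' mean inhibition plus 3 SD, cut at about 5.5% in these data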;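 note: 0% = DMSO wells median and 100% = median of wells with control inhibitor compound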
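System: purified T. brucei MetRS enzyme / Detection: Kinase-Glo luciferase luminescence reporting remaining unconsumed ATP / Medium: HEPES buffer with MgCl2, KCl, DTT, spermine, BSA, pyrophosphatase / Replication: singlicate, one well per compound / Evaluation: percent inhibition relative to median high and low control wells / Schedule: 2 h aminoacylation at 25 °C after 15 min preincubation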
NR1D1 modulator: modulators of human Rev-erb alpha DNA binding; P20393; Rev-erbα–FITC-DNA binding, fluorescence polarization, 90 min; activity, % at 10 µM; hit rate 0.79% among 370,000; AID 1259318;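 active = activity above about 14%, limit read from the data; passing the limit was not always enough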;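 note: 0% = DMSO wells with 35 nM protein and 100% = DMSO wells with 750 nM protein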
Target sequence (P20393 whole entry, looked up): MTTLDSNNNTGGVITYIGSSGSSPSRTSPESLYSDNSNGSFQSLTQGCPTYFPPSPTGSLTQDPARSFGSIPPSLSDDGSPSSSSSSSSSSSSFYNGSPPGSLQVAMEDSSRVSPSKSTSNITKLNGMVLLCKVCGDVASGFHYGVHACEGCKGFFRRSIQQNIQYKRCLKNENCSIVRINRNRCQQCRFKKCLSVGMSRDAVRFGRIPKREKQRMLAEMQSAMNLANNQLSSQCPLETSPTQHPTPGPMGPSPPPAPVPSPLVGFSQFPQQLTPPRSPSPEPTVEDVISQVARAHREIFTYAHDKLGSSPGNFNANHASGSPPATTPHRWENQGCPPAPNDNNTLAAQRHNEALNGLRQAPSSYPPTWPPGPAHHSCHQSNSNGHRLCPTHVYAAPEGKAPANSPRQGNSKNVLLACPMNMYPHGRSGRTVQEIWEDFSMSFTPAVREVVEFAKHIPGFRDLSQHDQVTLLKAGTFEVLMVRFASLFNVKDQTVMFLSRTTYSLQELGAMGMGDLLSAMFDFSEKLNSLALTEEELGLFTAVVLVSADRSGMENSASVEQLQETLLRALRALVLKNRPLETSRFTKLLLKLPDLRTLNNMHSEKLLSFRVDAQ
Rev-erbA confirm: Rev-erb alpha (human) modulation, hit confirmation | AID 1259319 | hit rate 61% among 3,000 | activation, % at 25 µM | shares compounds with NR1D1 modulator | Rev-erb alpha FITC-DNA binding, fluorescence polarization, 90 min;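 active = activation at or above a set limit, or at least 3 SD above the negative control mean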;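 note: 0% = 35 nM protein with DMSO and 100% = 750 nM protein high control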
RORg counter: affects RORgamma DNA binding in a Rev-erb alpha counter-screen. shares compounds with NR1D1 modulator. hit rate 8% among 910. purified RORgamma protein-FITC-DNA binding, fluorescence polarization. IC50, µM;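 active = Compounds whose fitted half-maximal concentration for disrupting protein-DNA binding is below 10 micromolar; the record names Rev-erb in its text, so the target is in doubt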
The depositor's hits bear a star.

Screening CCOc1ccc(NC(=O)CS(=O)CC(=O)N(CC(=O)NC(C)(C)C)C2CCCC2)cc1 (configuration not stated) returned Rin1 Abl inh 0, PG9 Ab binder -2, Tb MetRS inh 0 and NR1D1 modulator -2.
For Cc1c(C2N3CC4(C)CN2CC(C)(C3)C4=O)c2ccccc2n1C (configuration not stated) the results were Rin1 Abl inh -6, PG9 Ab binder 0, Tb MetRS inh -1, NR1D1 modulator 42*, Rev-erbA confirm 69* and RORg counter >40.
Screening CC(=O)NS(=O)(=O)c1ccc(Nc2ccc([N+](=O)[O-])c3nonc23)cc1 returned Rin1 Abl inh -14, PG9 Ab binder -5, Tb MetRS inh 3, NR1D1 modulator 26* and Rev-erbA confirm 21*.
Screening CCOc1ccc(C(C)=O)cc1COC(=O)c1cc([N+](=O)[O-])ccc1N1CCOCC1 returned Rin1 Abl inh -7, PG9 Ab binder 0, Tb MetRS inh -1, NR1D1 modulator 14* and Rev-erbA confirm -3.
`C[C@H]1[C@@H](O)CC[C@@]23CCCN2C(=O)CCC[C@@H]13` gave NR1D1 modulator 3.
For COc1ccc(Cn2ccc3ccc(-c4ccc5ccn(C(=O)c6ccc(C)cc6)c5c4)cc32)cc1 the results were NR1D1 modulator 37*, Rev-erbA confirm 45* and RORg counter >40.
Screening CCOC(=O)c1cc(-c2ccccc2)sc1NC(=O)C(C)OC(=O)c1cccnc1Cl (configuration not stated) returned Rin1 Abl inh -3, PG9 Ab binder -2, Tb MetRS inh 0, NR1D1 modulator 20* and Rev-erbA confirm 13.
COc1ccc(CN2C(=O)c3cccc4cccc(c34)C2=O)cc1 was read as Rin1 Abl inh 0, PG9 Ab binder 0, Tb MetRS inh 0, NR1D1 modulator 23* and Rev-erbA confirm 15*.
`COC(=O)[C@]12CCCCC=C1N(CCc1ccc(OC)c(OC)c1)C(=O)[C@H](CC(=O)NCc1cccs1)C2` gave PG9 Ab binder 1, Tb MetRS inh 0 and NR1D1 modulator 7.
Screening O=C(c1ccc(-n2cncn2)c([N+](=O)[O-])c1)N1CCN(S(=O)(=O)c2ccc(Cl)cc2)CC1 returned Rin1 Abl inh -1, PG9 Ab binder -1, Tb MetRS inh 3 and NR1D1 modulator 2.
N#C/C(=C/c1ccc(N2CCCCC2)o1)C(=O)Nc1ccc(Cl)cc1 was read as Rin1 Abl inh 0, PG9 Ab binder -10, Tb MetRS inh -1 and NR1D1 modulator 10.
COc1ccccc1C1CC(=O)NC(C)=C1C(=O)OC(C)C (configuration not stated) was read as Rin1 Abl inh -3, PG9 Ab binder 0, Tb MetRS inh -1, NR1D1 modulator 22* and Rev-erbA confirm 2.
`CC(=O)c1cccc(NC(=O)Cn2nc(-c3ccc(Cl)cc3)ccc2=O)c1` gave Rin1 Abl inh -2, PG9 Ab binder 0, Tb MetRS inh 0, NR1D1 modulator 23* and Rev-erbA confirm 12.
Screening CC(=O)N1c2ccccc2S(=O)(=O)c2c1ccc1ccccc21 returned Rin1 Abl inh 0, PG9 Ab binder 1, Tb MetRS inh 0, NR1D1 modulator 23* and Rev-erbA confirm -2.
`COc1cc(-c2noc(-c3cccc(Cl)c3)n2)cc(OC)c1OC` gave Rin1 Abl inh -4, PG9 Ab binder 4, Tb MetRS inh 0, NR1D1 modulator 74* and Rev-erbA confirm 123*.
For Cc1cc(Nc2ccc(Cl)cc2)nc(-c2ccccc2O)n1 the results were Rin1 Abl inh 0, PG9 Ab binder -2, Tb MetRS inh 0, NR1D1 modulator 29* and Rev-erbA confirm -2.
For CN1C(=O)c2cc(NS(C)(=O)=O)ccc2OC[C@H]2O[C@@H](CC(=O)NCc3ccc(-c4ccccc4)cc3)CC[C@@H]21 the results were NR1D1 modulator 83* and Rev-erbA confirm 20*.
`CSc1cc(-c2ccc(Cl)cc2)[nH]c(=O)c1C#N` gave Rin1 Abl inh 5, PG9 Ab binder 2, Tb MetRS inh 0, NR1D1 modulator 82* and Rev-erbA confirm 12.
`C=CCN1C(=O)c2[nH]nc(-c3ccccc3)c2C1c1ccc(C)cc1` (configuration not stated) gave PG9 Ab binder -1 and NR1D1 modulator -2.
For COc1ccc(C2Nc3ccccc3C(=O)N2c2ccc(F)cc2)cc1CSc1ccccn1 (configuration not stated) the results were Rin1 Abl inh 1, PG9 Ab binder -8, Tb MetRS inh -1, NR1D1 modulator 30* and Rev-erbA confirm 15.
For CCCC[C@@H](CC)COC(=O)c1ccccc1O the results were NR1D1 modulator 2.
Screening CC1(C)CC(=O)N(c2ccc(Cl)c(Cl)c2)C(=O)C1 returned Rin1 Abl inh -4, PG9 Ab binder -3, Tb MetRS inh -1 and NR1D1 modulator -3.
NC(=O)c1cc[n+](CC2=C(C(=O)O)N3C(=O)[C@@H](NC(=O)Cc4cccs4)[C@H]3SC2)cc1 was read as NR1D1 modulator -2.
Screening CCCC(=O)NC(c1ccc(C(C)C)cc1)c1ccc2cccnc2c1O (configuration not stated) returned Rin1 Abl inh 1, PG9 Ab binder 0, Tb MetRS inh 0 and NR1D1 modulator 3.
`COc1ccccc1-c1ccc2c(c1)C(C)(Cc1cccc(F)c1)C(=O)N2` (configuration not stated) gave Rin1 Abl inh 0, PG9 Ab binder -1, Tb MetRS inh 0, NR1D1 modulator 63*, Rev-erbA confirm 88* and RORg counter >40.
For COc1ccc(N2CCN(C(=O)c3ccc(C)cc3)CC2)c([N+](=O)[O-])c1 the results were Rin1 Abl inh -2, PG9 Ab binder -2, Tb MetRS inh 2 and NR1D1 modulator 0.
For O=C(Nc1c(C(=O)Nc2cccc(F)c2)oc2ccccc12)c1ccc2c(c1)OCO2 the results were Rin1 Abl inh -1, PG9 Ab binder 0, Tb MetRS inh -1, NR1D1 modulator 51* and Rev-erbA confirm 17.
For COC(=O)C12C=C3CC(c4ccc(C)s4)=C3C(=O)N1Cc1[nH]c3ccccc3c1C2 (configuration not stated) the results were NR1D1 modulator -5.
For Cc1ccc(-c2c(C)sc(=NC(=O)c3ccco3)n2C)cc1 the results were Rin1 Abl inh 2, PG9 Ab binder 1, Tb MetRS inh -1, NR1D1 modulator 37* and Rev-erbA confirm 16*.
`COC(=O)[C@]12C[C@H](CC(=O)NCc3cccc4ccccc34)C(=O)N(Cc3ccc4c(c3)OCO4)C1=C[C@H](COCc1ccccc1)O[C@@H]2C` gave PG9 Ab binder 0 and NR1D1 modulator 3.
CC(C)(C)C(=O)Nc1nnc(Cc2ccccc2)s1 was read as Rin1 Abl inh 0, PG9 Ab binder 1, Tb MetRS inh -2 and NR1D1 modulator 4.
CCCC1CCC2(CC1)CCC2OC(=S)Nc1ccc(N(C)C)cc1 (configuration not stated) was read as NR1D1 modulator -5.
